Activity calls are given as the source filed them. The rule behind the calls is not given here.
What was measured:
K562 [1] = assay: Induction of apoptosis in human K562 cells using annexin-V/PI staining by flow cytometry; format: functional, cell-based
Summary of the method: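 K562 cells treated for 48 h; apoptosis scored by annexin V test. AC50 is the concentration inducing apoptosis in 50% of cells. Triplicate points, SD error bars.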

K562 [2] = assay: Antiproliferative activity against human K562 cells assessed as growth inhibition after 48 hrs by trypan blue dye exclusion method; format: functional, cell-based; conditions: K562, 48 h
Histone deacetylase 1 = Histone deacetylase 1 (Homo sapiens, UniProt Q13547); assay: Inhibition of human recombinant HDAC1 using modified Boc-Lys(Ac)-AMC MAL as substrate after 1 hr by fluorescent activity assay
Sequence of Histone deacetylase 1 (Q13547 whole entry): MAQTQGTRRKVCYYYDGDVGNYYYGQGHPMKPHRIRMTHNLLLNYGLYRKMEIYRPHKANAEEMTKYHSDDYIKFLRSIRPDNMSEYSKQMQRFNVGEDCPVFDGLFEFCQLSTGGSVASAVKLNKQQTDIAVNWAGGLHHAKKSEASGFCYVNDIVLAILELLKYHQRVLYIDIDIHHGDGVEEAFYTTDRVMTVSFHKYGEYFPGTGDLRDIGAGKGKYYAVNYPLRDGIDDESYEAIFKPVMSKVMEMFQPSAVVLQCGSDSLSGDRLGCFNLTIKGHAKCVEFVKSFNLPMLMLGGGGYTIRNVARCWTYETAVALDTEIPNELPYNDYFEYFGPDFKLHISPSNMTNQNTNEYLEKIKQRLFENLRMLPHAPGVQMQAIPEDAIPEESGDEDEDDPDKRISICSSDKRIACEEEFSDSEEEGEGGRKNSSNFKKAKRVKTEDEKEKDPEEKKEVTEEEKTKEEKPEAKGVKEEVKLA

Histone deacetylase 4 = Histone deacetylase 4 (Homo sapiens, UniProt P56524); assay: Inhibition of human recombinant HDAC4 using (S)-[5-Acetylamino-1-(2-oxo-4-trifluorometyl-2Hchromen-7-ylcarbamoyl)pentl]carbami acid tert-Butyl Ester as substrate after 1 hr by fluorescent activity assay
Sequence of Histone deacetylase 4 (P56524 whole entry): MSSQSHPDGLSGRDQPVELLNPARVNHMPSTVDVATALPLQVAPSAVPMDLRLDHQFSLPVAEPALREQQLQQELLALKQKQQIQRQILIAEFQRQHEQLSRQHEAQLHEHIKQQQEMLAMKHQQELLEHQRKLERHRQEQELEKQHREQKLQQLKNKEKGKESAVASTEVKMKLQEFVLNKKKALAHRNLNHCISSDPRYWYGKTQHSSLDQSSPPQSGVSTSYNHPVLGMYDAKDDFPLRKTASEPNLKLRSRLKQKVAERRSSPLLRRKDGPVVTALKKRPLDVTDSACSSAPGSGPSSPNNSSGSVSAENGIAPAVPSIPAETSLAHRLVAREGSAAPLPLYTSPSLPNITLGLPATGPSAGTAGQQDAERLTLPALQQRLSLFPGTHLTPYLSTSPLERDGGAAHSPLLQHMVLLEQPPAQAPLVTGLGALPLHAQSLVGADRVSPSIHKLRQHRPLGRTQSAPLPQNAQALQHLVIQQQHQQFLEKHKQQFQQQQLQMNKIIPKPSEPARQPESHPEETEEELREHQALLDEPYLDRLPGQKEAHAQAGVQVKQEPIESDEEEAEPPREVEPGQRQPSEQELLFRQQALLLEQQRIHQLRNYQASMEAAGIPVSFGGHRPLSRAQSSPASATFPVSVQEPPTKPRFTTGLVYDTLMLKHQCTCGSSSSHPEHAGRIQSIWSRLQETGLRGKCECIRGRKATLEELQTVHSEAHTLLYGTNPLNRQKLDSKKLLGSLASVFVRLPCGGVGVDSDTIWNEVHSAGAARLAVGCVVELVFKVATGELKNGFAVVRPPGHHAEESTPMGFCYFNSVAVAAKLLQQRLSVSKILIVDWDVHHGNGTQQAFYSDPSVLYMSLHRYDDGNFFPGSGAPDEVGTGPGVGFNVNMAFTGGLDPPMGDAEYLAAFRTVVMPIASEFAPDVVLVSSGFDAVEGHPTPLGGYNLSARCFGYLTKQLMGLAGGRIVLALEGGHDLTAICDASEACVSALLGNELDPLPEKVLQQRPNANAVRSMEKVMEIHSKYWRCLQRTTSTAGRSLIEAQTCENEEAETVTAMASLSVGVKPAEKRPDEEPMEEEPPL

K562 [3] = assay: Ratio of SAHA AC50 to compound AC50 for human K562 cells using annexin-V/PI staining by flow cytometry; format: functional
MCF7 [4] = assay: Antiproliferative activity against human MCF7 cells assessed as reduction in doubling time at 5 uM after 10 to 18 hrs by real-time mode analysis; format: functional, cell-based
Summary of the method: (§1)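 Real-time proliferation of MCF-7 cells treated with 5 μM compound, recorded as cell index versus time over 36 h. Doubling time was calculated over the 10−18 h interval.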

[5] = Cell cycle arrest in human U937 cells assessed as block at G1 phase at 5 uM after 24 to 96 hrs using propidium iodide staining by FACScan flow cytometry; format: functional, cell-based; conditions: U-937
[6] = Cell cycle arrest in human U937 cells assessed as block at G1 phase at 5 uM after 24 to 96 hrs using propidium iodide staining by FACScan flow cytometry; conditions: U-937
MCF7 [7] = assay: Antimigratory activity against human MCF7 cells assessed as reduction in slope values at 5 uM up to 24 hrs by real-time mode analysis; format: functional; design: scale not given: the % may be the effect or the level left
Summary of the method: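 MCF-7 cells exposed to 5 μM compound and tracked in real time as cell index versus time over 27 h. Migration was expressed as the slope of the cell index within 24 h.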

MCF7 [8] = assay: Cell cycle arrest in human MCF7 cells assessed as block at G2-M phase at 5 uM after 24 to 96 hrs using propidium iodide staining by FACScan flow cytometry; format: functional, cell-based
MCF7 [9] = assay: Antiproliferative activity against human MCF7 cells at 5 uM after 10 hrs by real-time mode analysis; format: functional, cell-based; summary of the method: as §1
U-937 [10] = assay: Induction of apoptosis in human U937 cells using annexin-V/PI staining after 48 hrs by flow cytometry relative to SAHA; format: functional
Summary of the method: (§2)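 U937 cells treated with 5 μM compound for 48 h, with SAHA at 5 μM as positive control. Apoptosis and necrosis measured by annexin V/PI double staining and flow cytometry. Triplicate points, SD error bars.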

[11] = biological target: T1, Protein deacetylase HDAC6 (Homo sapiens, UniProt Q9UBN7); assay: Inhibition of human recombinant HDAC6 using Z-MAL as substrate after 1 hr by fluorescent activity assay
T1 sequence (Q9UBN7 whole entry): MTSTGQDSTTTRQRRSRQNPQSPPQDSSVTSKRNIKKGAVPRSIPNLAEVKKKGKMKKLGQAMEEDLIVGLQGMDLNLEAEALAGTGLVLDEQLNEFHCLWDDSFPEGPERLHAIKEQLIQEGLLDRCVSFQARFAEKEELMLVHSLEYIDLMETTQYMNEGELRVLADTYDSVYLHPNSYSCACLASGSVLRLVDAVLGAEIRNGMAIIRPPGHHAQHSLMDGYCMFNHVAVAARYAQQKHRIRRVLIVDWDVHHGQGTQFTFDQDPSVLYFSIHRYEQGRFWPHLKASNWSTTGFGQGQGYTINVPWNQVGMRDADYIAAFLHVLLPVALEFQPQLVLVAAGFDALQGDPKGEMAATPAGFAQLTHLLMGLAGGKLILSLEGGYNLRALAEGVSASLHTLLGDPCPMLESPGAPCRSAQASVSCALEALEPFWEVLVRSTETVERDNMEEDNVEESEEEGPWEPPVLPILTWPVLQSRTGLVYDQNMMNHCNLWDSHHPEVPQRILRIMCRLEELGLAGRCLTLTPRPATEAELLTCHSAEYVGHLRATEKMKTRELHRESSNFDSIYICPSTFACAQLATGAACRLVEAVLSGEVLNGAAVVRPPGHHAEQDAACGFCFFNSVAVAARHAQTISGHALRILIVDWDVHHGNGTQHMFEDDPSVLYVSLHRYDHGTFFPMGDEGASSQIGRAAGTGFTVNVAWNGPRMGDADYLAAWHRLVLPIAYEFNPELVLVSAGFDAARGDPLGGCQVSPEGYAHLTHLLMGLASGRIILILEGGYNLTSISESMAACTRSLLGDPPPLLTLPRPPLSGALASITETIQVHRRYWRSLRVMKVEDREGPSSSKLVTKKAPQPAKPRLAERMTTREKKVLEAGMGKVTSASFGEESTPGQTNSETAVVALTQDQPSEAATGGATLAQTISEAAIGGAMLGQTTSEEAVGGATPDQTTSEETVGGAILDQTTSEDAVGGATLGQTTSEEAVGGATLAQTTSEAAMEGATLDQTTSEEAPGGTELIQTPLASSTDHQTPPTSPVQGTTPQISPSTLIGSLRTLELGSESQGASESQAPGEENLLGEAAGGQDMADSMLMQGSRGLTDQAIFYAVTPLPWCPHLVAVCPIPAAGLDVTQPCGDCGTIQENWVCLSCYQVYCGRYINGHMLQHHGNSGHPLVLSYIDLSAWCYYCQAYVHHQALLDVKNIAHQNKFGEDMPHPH

MCF7 [12] = assay: Cell cycle arrest in human MCF7 cells assessed as block at G2 phase at 5 uM after 24 to 96 hrs using propidium iodide staining by FACScan flow cytometry
K562 [13] = assay: Cell cycle arrest in human K562 cells assessed as block at G1 phase at 40 uM after 24 hrs using propidium iodide staining by FACScan flow cytometry; format: functional, cell-based
K562 [14] = assay: Cell cycle arrest in human K562 cells assessed as block at G2-M phase at 40 uM after 24 hrs using propidium iodide staining by FACScan flow cytometry; format: functional, cell-based
U-937 [15] = assay: Induction of apoptosis in human U937 cells using annexin-V/PI staining after 48 hrs by flow cytometry; format: functional, cell-based; summary of the method: as §2

| IC50 (K562 [2]) | IC50 (Histone deacetylase 1) | Structure (SMILES) | AC50 (K562 [1]) | Activity (K562 [13]) | Activity (K562 [14]) | also measured |
| --- | --- | --- | --- | --- | --- | --- |
| 2.5 µM | 15.7 µM | O=C(CCCCCCNC(=O)c1ccc(-c2ccc(-c3cc(O)cc(O)c3)cc2)cc1)NO | 16 µM |  |  |  |
| 0.7 µM | 0.8 µM | COc1cc(/C=C/c2ccc(OC)c(NC(=O)CCCCCCC(=O)NO)c2)cc(OC)c1 | 5 µM |  |  | IC50 (Histone deacetylase 4): 9.8 µM; Ratio (K562 [3]): 2; Activity (MCF7 [4]): Active; Activity [5]: Active; Activity [6]: Active; Activity (MCF7 [7]): 25%; Activity (MCF7 [8]): Active; Activity (MCF7 [9]): Active; fold change (FC) (U-937 [10]): 2; IC50 [11]: 1.3 µM; Activity (MCF7 [12]): Active |
| 7.5 µM | 2.1 µM | COc1cc(/C=C\c2ccc(OC)c(NC(=O)CCCCCCC(=O)NO)c2)cc(OC)c1 | 40 µM | Active | Active | IC50 (Histone deacetylase 4): 7.6 µM; IC50 [11]: 1.6 µM |
| 6 µM | 0.9 µM | O=C(CCCCCNC(=O)c1ccc(-c2ccc(-c3cc(O)cc(O)c3)cc2)cc1)NO | 38 µM |  |  |  |

Further lines, the compound ahead of its results:

| Structure (SMILES) | IC50 (K562 [2]) | IC50 (Histone deacetylase 1) | AC50 (K562 [1]) | Activity (K562 [13]) | Activity (K562 [14]) | also measured |
| --- | --- | --- | --- | --- | --- | --- |
| Oc1ccc(-c2ccc(-c3cc(O)cc(O)c3)cc2)cc1 |  |  | > 50 µM |  |  |  |
| O=C(CCCCCCC(=O)Nc1ccccc1)NO [VORINOSTAT] |  |  | 10 µM | Active | Active | Activity (MCF7 [4]): Active; Activity [5]: Active; Activity [6]: Active; Activity (U-937 [15]): Active; Activity (MCF7 [8]): Active; Activity (MCF7 [12]): Active |
| O=C(NO)c1ccc(-c2ccc(-c3cc(O)cc(O)c3)cc2)cc1 | 20 µM | 8.9 µM | > 50 µM |  |  |  |
| COc1cc(/C=C/c2ccc(OC)c(N)c2)cc(OC)c1 | 2.5 µM |  | 20 µM | Active | Active |  |
| COc1cc(/C=C\c2ccc(OC)c(N)c2)cc(OC)c1 | 0.025 µM |  | 0.25 µM |  |  |  |

— ChEMBL document CHEMBL3351540, “Novel antiproliferative chimeric compounds with marked histone deacetylase inhibitory activity” (ACS Med Chem Lett, 2014)
